Measurements from ChEMBL document CHEMBL1140587, “Investigation of the terminal P4 domain in a series of D-phenylglycinamide-based factor Xa inhibitors” (Bioorg Med Chem Lett, 2007).

Columns and labels:
[1] = molecular target: Coagulation factor X (Homo sapiens) (UniProt P00742); test: Binding affinity to human factor10a
Plasma = test: Anticoagulant activity in human plasma assessed as concentration required to double prothrombin time; format: functional
[2] = AUC(0 to 7 hrs) in rat plasma at 20 mg/kg, po; format: ADME, organism-based; design: time < 7 hr, dose 20 mg/kg, route oral
Summary of the method: (§1)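 Fasted Fisher rats (n = 3) got one 20 mpk oral gavage, suspended in acacia or CMC/Tween 80. Citrated blood was taken at set times and spun to plasma. Drug level was read as anti-Xa equivalents: plasma at 37 °C for 15 min, S-2222 substrate, human fXa 0.4 U/ml, 405 nm kinetic over 10 min. Values came from triplicate spiked-plasma standards by four-parameter logistic fit; AUC by area algorithm.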

[3] = Cmax in rat plasma at 20 mg/kg, po; format: ADME, organism-based; design: dose 20 mg/kg, route oral; summary of the method: as §1

Chain of Coagulation factor X (Homo sapiens) (P00742 41-179 limits assumed): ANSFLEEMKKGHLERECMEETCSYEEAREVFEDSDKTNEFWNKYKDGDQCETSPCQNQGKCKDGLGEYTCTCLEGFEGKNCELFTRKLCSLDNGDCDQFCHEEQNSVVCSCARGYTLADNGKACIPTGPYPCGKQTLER
Chain of Coagulation factor X (Homo sapiens) (P00742 235-488 limits assumed): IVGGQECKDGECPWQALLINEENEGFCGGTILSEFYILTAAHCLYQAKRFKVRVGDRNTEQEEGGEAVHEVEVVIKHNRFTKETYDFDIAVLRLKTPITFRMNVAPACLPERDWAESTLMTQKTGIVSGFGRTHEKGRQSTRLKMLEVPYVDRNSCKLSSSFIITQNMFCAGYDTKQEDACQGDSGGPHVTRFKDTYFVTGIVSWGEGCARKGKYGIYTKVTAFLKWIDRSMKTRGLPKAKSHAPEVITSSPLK

Kapp [1]	AUC(0-t) at 7 h [2] [ng·h/mL]	Cmax [3] [µM]	SMILES	Activity (Plasma) [µM]
1.5 10^6L/mol			CN1CCN(CC2CCN(C(=O)[C@H](NC(=O)c3ccc4cc[nH]c4c3)c3ccccc3)CC2)CC1	
18 10^6L/mol			O=C(N[C@@H](C(=O)N1CCC(CN2CCC[C@@H]2CO)CC1)c1ccccc1)c1ccc2cc[nH]c2c1	2.2
710 10^6L/mol	10000	1.7	O=C(N[C@@H](C(=O)N1CCC(CN2CCCCC2)CC1)c1ccccc1)c1ccc2c(Cl)c[nH]c2c1	1.1
7.8 10^6L/mol			CC(C)NCC1CCN(C(=O)[C@H](NC(=O)c2ccc3cc[nH]c3c2)c2ccccc2)CC1	
3.9 10^6L/mol			O=C(N[C@@H](C(=O)N1CCC(CN2CCNCC2)CC1)c1ccccc1)c1ccc2cc[nH]c2c1	
28 10^6L/mol			CCN(CC)CC1CCN(C(=O)[C@H](NC(=O)c2ccc3cc[nH]c3c2)c2ccccc2)CC1	2.3
10 10^6L/mol			O=C(N[C@@H](C(=O)N1CCC(CN2CCC(O)CC2)CC1)c1ccccc1)c1ccc2cc[nH]c2c1	
9.7 10^6L/mol			O=C(N[C@@H](C(=O)N1CCC(CN2CCC[C@H]2CO)CC1)c1ccccc1)c1ccc2cc[nH]c2c1	
5 10^6L/mol			O=C(N[C@@H](C(=O)N1CCC(CN2CCC(O)C2)CC1)c1ccccc1)c1ccc2cc[nH]c2c1 (stereo not given in full)	
450 10^6L/mol	19000	4	CN1CCC(C2CCN(C(=O)[C@H](NC(=O)c3ccc4cc[nH]c4c3)c3ccccc3)CC2)CC1	1.5
4 10^6L/mol			O=C(N[C@@H](C(=O)N1CCC(CN2CC[C@@H](O)C2)CC1)c1ccccc1)c1ccc2cc[nH]c2c1	
0.7 10^6L/mol			O=C(N[C@@H](C(=O)N1CCC(CN2CCC(CO)CC2)CC1)c1ccccc1)c1ccc2cc[nH]c2c1	
48 10^6L/mol	23000	4.7	O=C(N[C@@H](C(=O)N1CCC(CN2CCCCC2)CC1)c1ccccc1)c1ccc2cc[nH]c2c1	1.2
24 10^6L/mol			O=C(N[C@@H](C(=O)N1CCC(CN2CCCC2)CC1)c1ccccc1)c1ccc2cc[nH]c2c1	2.2
110 10^6L/mol	14000	2.4	Cc1c[nH]c2cc(C(=O)N[C@@H](C(=O)N3CCC(CN4CCCCC4)CC3)c3ccccc3)ccc12	1.5
